Experimental data of several laboratories.
Action: agonist
CNR2: Cannabinoid receptor 2 (CNR2, Homo sapiens, UniProt P34972)
MC5R: Melanocortin receptor 5 (MC5R, Homo sapiens, UniProt P33032)
ADRB2: Beta-2 adrenergic receptor (ADRB2, Homo sapiens, UniProt P07550)
AHR: Aryl hydrocarbon receptor (AHR, Homo sapiens, UniProt P35869)

`CC1CCN(C(NC(=O)c2ccc(C(C)(C)C)cc2)C(Cl)(Cl)Cl)CC1` (stereo not drawn) has an EC50 of 0.0501 µM (CNR2; cAMP; TR-FRET).
With `CSCC[C@H](NC(=O)[C@@H](NC(=O)[C@@H](N)Cc1ccc(O)cc1)C(C)C)C(=O)NCC(=O)N[C@@H](Cc1c[nH]cn1)C(=O)N[C@@H](Cc1ccccc1)C(=O)N[C@@H](CCCNC(=N)N)C(=O)N[C@@H](Cc1c[nH]c2ccccc12)C(=O)O` the EC50 was 23.9 µM (MC5R; reporter gene).
The EC50 of `Cc1ccc(-n2c(C)ccc2C)c2c1CC(C)(C)O2` is reported as 65 µM (ADRB2; calcium signal; fluorescence).
`N=C(N)NCCC[C@H](NC(=O)[C@H](Cc1ccccc1)NC(=O)[C@@H](N)Cc1cnc[nH]1)C(=O)N[C@@H](Cc1c[nH]c2ccccc12)C(=O)O` gave an EC50 of over 100 µM (MC5R; reporter gene).
With `O=c1ccn([C@@H]2O[C@H](COP(=O)(O)OP(=O)(O)O)[C@@H](O)[C@H]2O)c(=O)[nH]1` the EC50 was 0.295 µM (P2Y purinoceptor 6 (P2RY6, Homo sapiens, UniProt Q15077); inositol phosphate).
`CC(C)OC(=O)c1cccc(C(=O)c2c[nH]c3ccccc23)n1` has an EC50 of over 10 µM (AHR; reporter gene; luciferase).
`COc1ccc(CNC(=S)NC(C)(C)C)cc1` has an EC50 of 1.9 µM (ADRB2; calcium signal; fluorescence).
With `COC(=O)c1ccccc1C(=O)c1c[nH]c2ccccc12` the EC50 was over 10 µM (AHR; reporter gene; luciferase).
`CCOC(=O)[C@](CC)(CCCS(=O)(=O)CCOCCOCCNC(=O)OC(C)(C)C)NC(=O)c1ccc(C2CC2)c(Cc2ccc(F)cc2)n1` gave an EC50 of 0.017 µM (CNR2; cAMP).
`CSCC[C@H](NC(=O)[C@@H](NC(=O)[C@@H](N)Cc1ccc(O)cc1)C(C)C)C(=O)NCC(=O)N[C@@H](Cc1c[nH]cn1)C(=O)N[C@@H](Cc1ccccc1)C(=O)N[C@@H](CCCNC(=N)N)C(=O)N[C@@H](Cc1c[nH]c2ccccc12)C(=O)N[C@@H](CC(=O)O)C(=O)N[C@@H](CCCNC(=N)N)C(=O)O` has an EC50 of 7.36 µM (MC5R; reporter gene).
`c1ccc(Nc2nc3ccccc3nc2Nc2ccccc2)cc1` gave an EC50 of 0.0251 µM (CNR2; cAMP; TR-FRET).
For `COC(=O)c1cccc(C(=O)c2c[nH]c3ccc(Cl)cc23)n1`, the EC50 was 0.032 µM (AHR; reporter gene; luciferase).
